Source: PubChem BioAssay (several laboratories)
Rows were chosen to be rich in hits. Some 2.2% of all compounds tested hit in one or more screens of this group.
Wee1 degr inh: human Wee1 degradation inhibition, primary screen | AID 1321 | reporter increase, % at 5 µM | 220,000 compounds, 1.2% hits | HeLa Luc-Wee1K328M stability, luciferase luminescence; 100% = proteasome inhibitor MG132 effect | P30291;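 active = activation above the mean of all tested compounds plus 3 SD, set per screening run, cut at about 8.8% in these data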;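 note: cells exposed to compound for 20 h before luminescence read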
FLuc inhib CS: inhibits firefly luciferase, flagging false hits in luciferase inhibition screens | P08659 | ATPLite firefly luciferase biochemical luminescence, 10 min | inhibition, % at 10 µM | 200,000 compounds, 1.5% hits | AID 1006;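 active = inhibition above about 50% when tested at 10 µM, limit read from the data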
Target sequence (P08659 whole entry, looked up): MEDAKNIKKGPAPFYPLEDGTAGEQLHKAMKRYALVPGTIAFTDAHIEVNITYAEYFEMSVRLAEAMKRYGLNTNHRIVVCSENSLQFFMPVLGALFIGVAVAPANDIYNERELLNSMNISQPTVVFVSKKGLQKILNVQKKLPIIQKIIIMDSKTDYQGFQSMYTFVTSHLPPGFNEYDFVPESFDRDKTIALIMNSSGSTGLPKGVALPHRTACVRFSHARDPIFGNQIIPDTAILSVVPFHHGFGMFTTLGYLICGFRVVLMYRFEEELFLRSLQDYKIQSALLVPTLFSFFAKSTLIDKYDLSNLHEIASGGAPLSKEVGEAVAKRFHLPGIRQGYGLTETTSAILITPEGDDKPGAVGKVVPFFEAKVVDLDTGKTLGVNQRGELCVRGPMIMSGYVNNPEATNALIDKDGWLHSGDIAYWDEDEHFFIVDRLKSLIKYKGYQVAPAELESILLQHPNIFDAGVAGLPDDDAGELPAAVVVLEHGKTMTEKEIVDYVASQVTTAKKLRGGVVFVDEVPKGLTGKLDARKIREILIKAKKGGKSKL
FLuc stim CS: firefly luciferase counter-screen for stimulation assays | AID 1027 | 200,000 tested, under 10 active | ATPlite luciferase biochemical, luminescence, 10 min; 0 = ATP-free wells, 1 = DMSO control | activation factor at 10 µM;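 active = luciferase activation factor, scaled between plate controls, of at least 2 with compound at 10 µM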
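Assay system: Luciferase/luciferin detection reagent, cell-free biochemical luciferase assay / Read-out: luciferase activation / Benchmarks: No-ATP low control, compound-free enzyme-plus-ATP high control / Medium: PBS buffer for ATP / Detection: luminescence measurement of luciferase light output / Schedule: 10 min at ambient temperature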
PKD1 kinase inh: inhibitors of human PKD1 kinase; inhibition, % (concentration not given with the values); PKD1 kinase fluorescence polarization assay; Q15139; 200,000 compounds, 0.056% hits; AID 797; in the data active = inhibition above about 50%
PPC-1+TRAIL kill: compounds killing PPC-1 cancer cells with TRAIL present (potentiator screen, no TRAIL-free arm) | PPC-1 cells + TRAIL, ATPLite viability luminescence | cell killing (% activity), % at 4 µM or 5 µM | 220,000 compounds, 0.41% hits | AID 1443;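 active = cell killing above 50% in the first pass at 4 µM, then a duplicate retest at 5 µM averaging 50% or more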
C8 TRAIL sens: caspase-8 TRAIL sensitization. NB7+C8 cells + TRAIL, ATPlite viability luminescence. inhibition (viability loss, TRAIL sensitization), % at 10 µM. 360,000 compounds, 1% hits;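 active = compounds causing at least 50% loss of cell viability in the single-dose screen, relative to plate controls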
Of the large screens only hits and unclear results are named; the others gave an inactive call.

N#CNC(=Nc1ccccc1)SCc1ccc(C(=O)O)cc1	none
Cc1cc(N2CCN(C)CC2)nc2ccc(NC(=S)N3CCCCC3)cc12	none
CC(C)c1nc2sc3c(SCC(N)=O)ncnc3c2c2c1CCC2	none (no result: FLuc inhib CS, FLuc stim CS, PKD1 kinase inh)
CCn1c(SCC(=O)NC2=NCCS2)nnc1C(C)NC(=O)c1ccccc1Br (configuration not stated)	none (no result: Wee1 degr inh, FLuc inhib CS, FLuc stim CS, PKD1 kinase inh, PPC-1+TRAIL kill)
Cc1ccc(C=C2C(=O)c3ccccc3C2=O)s1	FLuc inhib CS 75
O=C(N=Nc1c(O)[nH]c2ccccc12)c1cccs1	FLuc inhib CS 89, C8 TRAIL sens 62
Cc1occc1C(=O)N/N=C/C=C/c1ccccc1	none
COc1cccc(C=Nc2ccc(N3CCOCC3)cc2)c1O	none (no result: Wee1 degr inh, FLuc inhib CS, FLuc stim CS, PKD1 kinase inh, PPC-1+TRAIL kill)
COc1ccc2c(c1)OC/C(=C/c1cccs1)C2=O	FLuc inhib CS 87
COc1ccc(NC(=O)c2ccc3c(c2)S(=O)(=O)N=C2CCCCCN23)cc1S(N)(=O)=O	none (no result: Wee1 degr inh, FLuc inhib CS, FLuc stim CS, PKD1 kinase inh, PPC-1+TRAIL kill)
Cc1[nH]c2ccccc2c1C(=O)C(=O)N1CCN(c2ccccc2)CC1	none (no result: Wee1 degr inh, FLuc inhib CS, FLuc stim CS, PKD1 kinase inh, PPC-1+TRAIL kill)
O=C(N/N=C/C(Br)=C/c1ccccc1)c1ccncc1	none (no result: FLuc inhib CS, FLuc stim CS, PKD1 kinase inh)
Nc1ncnc2c1ncn2[C@@H]1O[C@H](CNC(=O)[C@@H]2CCN2)[C@@H](O)[C@H]1O	none (no result: Wee1 degr inh, FLuc inhib CS, FLuc stim CS, PKD1 kinase inh, PPC-1+TRAIL kill)
Cc1cc(NC(=O)c2ccc3nccnc3c2)ccc1Br	none (no result: Wee1 degr inh, FLuc inhib CS, FLuc stim CS, PKD1 kinase inh, PPC-1+TRAIL kill)
CCOc1c(Cl)cc(/C=C/C(=O)N(CC)CC(=O)Nc2ccc(NC(C)=O)cc2)cc1OC	none (no result: Wee1 degr inh, FLuc inhib CS, FLuc stim CS, PKD1 kinase inh, PPC-1+TRAIL kill)
Cc1cc(C(=O)COc2cccnc2[N+](=O)[O-])c(C)n1Cc1ccco1	none
O=C1CN(CC(=O)Nc2cccc(Cl)c2Cl)c2ccccc2N1	none
CSC(=Nc1ccccc1)N=C(SCc1ccccc1)N(C)C	C8 TRAIL sens 90.9 (no result: Wee1 degr inh, FLuc inhib CS, FLuc stim CS, PKD1 kinase inh, PPC-1+TRAIL kill)
[O-][n+]1ccccc1SCc1ccccc1	none (no result: Wee1 degr inh, FLuc inhib CS, FLuc stim CS, PKD1 kinase inh, PPC-1+TRAIL kill)
C[C@H](NC(=O)c1nc[nH]c1C(=O)NCCCCCNC(=O)OC(C)(C)C)C(=O)OCc1ccccc1	Wee1 degr inh 9.1
O=C(C[C@H]1C[C@H](C(=O)N2CCCCC2)[C@@]2(CCc3ccccc3)c3[nH]c4ccc(Cl)cc4c3CCN2C1=O)NCCc1ccccn1	none (no result: Wee1 degr inh, FLuc inhib CS, FLuc stim CS, PKD1 kinase inh, PPC-1+TRAIL kill)
Cc1sc(N=Nc2ccc(N(C)C)cc2)[n+]([O-])c1C	none (no result: Wee1 degr inh, FLuc inhib CS, FLuc stim CS, PKD1 kinase inh, PPC-1+TRAIL kill)
O=C(Nc1cnn(C23CC4CC(CC(C4)C2)C3)c1)c1cnn2cccnc12	FLuc inhib CS 67
CC(C)c1nc2c(c(=O)c3ccccc3n2C)c(=O)n1CCc1ccccc1	Wee1 degr inh 10.5 (no result: FLuc inhib CS, FLuc stim CS, PKD1 kinase inh)
CCc1nnc(NS(=O)(=O)c2ccc(N=Cc3c(C)[nH]n(-c4ccc(C)c(C)c4)c3=O)cc2)s1	FLuc inhib CS 65.6, C8 TRAIL sens 56.1
O=C(C[C@H]1C[C@H](C(=O)N2CCCCC2)[C@@]2(CCc3ccccc3)c3[nH]c4ccc(Cl)cc4c3CCN2C1=O)NCCC1=CCCCC1	C8 TRAIL sens 55 (no result: Wee1 degr inh, FLuc inhib CS, FLuc stim CS, PKD1 kinase inh, PPC-1+TRAIL kill)
Cc1cc(C)c2oc(-c3cccc(N)c3)nc2c1	none (no result: Wee1 degr inh, FLuc inhib CS, FLuc stim CS, PKD1 kinase inh, PPC-1+TRAIL kill)
CCC(C(=O)NC1CCCCC1)N(Cc1cccs1)C(=O)c1snc(C(N)=O)c1N (configuration not stated)	Wee1 degr inh 9.8
O=C(N=Nc1c(O)[nH]c2ccc(Br)cc12)c1cc(-c2cccs2)nc2ccccc12	C8 TRAIL sens 87
COc1ccc(NC(=O)c2cc(F)cc(F)c2)cc1Cl	none
COc1ccc(/C=C2/Sc3ccc(C(=O)NCCN4CCCCCC4)cc3NC2=O)cc1	C8 TRAIL sens 79 (no result: Wee1 degr inh, FLuc inhib CS, FLuc stim CS, PKD1 kinase inh, PPC-1+TRAIL kill)
Cc1ccccc1C(=O)NC1CCCCCCC1	none (no result: Wee1 degr inh, FLuc inhib CS, FLuc stim CS, PKD1 kinase inh, PPC-1+TRAIL kill)
CCC(CN(C)C)Oc1cc(NCc2ccccc2)c2ncn(C(C)C)c2c1 (configuration not stated)	C8 TRAIL sens 58 (no result: Wee1 degr inh, FLuc inhib CS, FLuc stim CS, PKD1 kinase inh, PPC-1+TRAIL kill)
COc1ccc(C(=O)Nc2ccc3c(c2)nc2n3CCSC2)cc1	FLuc inhib CS 66
Cc1ccc(-n2[nH]c(C)c(C=Nc3ccc(S(=O)(=O)Nc4nccs4)cc3)c2=O)cc1	none (no result: C8 TRAIL sens)
Cc1cc(C)c(C)c(OCCN2CC(C)OC(C)C2)c1 (configuration not stated)	none (no result: Wee1 degr inh, FLuc inhib CS, FLuc stim CS, PKD1 kinase inh, PPC-1+TRAIL kill)
O=S(=O)(NCc1c(Cl)cccc1Oc1ccccc1)c1ccc(F)cc1	none (no result: FLuc inhib CS, FLuc stim CS, PKD1 kinase inh)
C[C@H](NC(=O)c1[nH]cnc1C(=O)Nc1ccc(CNC(=O)OC(C)(C)C)cc1)C(=O)OCc1ccccc1	C8 TRAIL sens 75 (no result: Wee1 degr inh, FLuc inhib CS, FLuc stim CS, PKD1 kinase inh)
COc1ccc(/[N+]([O-])=C/c2ccco2)cc1	none (no result: Wee1 degr inh, FLuc inhib CS, FLuc stim CS, PKD1 kinase inh, PPC-1+TRAIL kill)
CCCCOc1ccc(OC(=O)Nc2cc(Cl)ccc2OC)cc1	none (no result: FLuc inhib CS, FLuc stim CS, PKD1 kinase inh)
N#Cc1nc(-c2ccccc2)oc1N1CCC(C(N)=O)CC1	none (no result: Wee1 degr inh, FLuc inhib CS, FLuc stim CS, PKD1 kinase inh, PPC-1+TRAIL kill)
O=C(/C=C/c1ccc(F)cc1)Nc1ccc2[nH]c(=O)[nH]c2c1	none (no result: FLuc inhib CS, FLuc stim CS, PKD1 kinase inh)
